pIC50: −log10 of the molar value.

Data on 40 molecules can be found in ChEMBL document CHEMBL1141001, “Synthesis of trans-caffeate analogues and their bioactivities against HIV-1 integrase and cancer cell lines” (Bioorg Med Chem Lett, 2008).

The target of assay [1] is Human immunodeficiency virus type 1 integrase (Human immunodeficiency virus 1, UniProt Q7ZJM1). The assay is described as follows: Inhibition of HIV1 integrase by ELISA. Summed up:
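HIV-1 integrase activity was read out by ELISA, and inhibition was expressed as an IC50.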
A general note: An ELISA detects its analyte on a solid surface through an enzyme-linked reagent.

The test system of a further assay is BEL-7404 (Homo sapiens). The assay is described as follows: Cytotoxicity against human BEL-7404 cells by MTT assay.
Another assay concerns MCF7. The assay is described as follows: Cytotoxicity against human MCF7 cells by MTT assay. The format is functional, cell-based.
Assay [2] is described as follows: Cytotoxicity against human BCG823 cells by MTT assay. The format is functional, cell-based. (In general: Tetrazolium assays rely on reduction of a dye to a coloured formazan, in cell work by metabolically active cells.)
Another assay concerns A549. The experiment in a line: Cytotoxicity against human A549 cells by MTT assay. The format is functional, cell-based.

Sequence of Human immunodeficiency virus type 1 integrase (Q7ZJM1 whole entry): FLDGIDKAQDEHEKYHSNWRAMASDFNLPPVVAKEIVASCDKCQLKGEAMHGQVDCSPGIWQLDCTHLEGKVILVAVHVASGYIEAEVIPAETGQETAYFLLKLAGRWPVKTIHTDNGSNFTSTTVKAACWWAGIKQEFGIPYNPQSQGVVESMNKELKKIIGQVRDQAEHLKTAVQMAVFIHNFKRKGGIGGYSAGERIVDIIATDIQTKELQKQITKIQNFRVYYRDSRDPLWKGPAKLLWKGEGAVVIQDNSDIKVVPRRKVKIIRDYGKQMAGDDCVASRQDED

In the case of `COc1cc(/C=C/C(=O)OCCc2ccccc2)cc(Cl)c1O`, in assay [1], the pIC50 (as a rule, the negative decadic logarithm of the IC50, by convention in mol/L) is under 4.00.
`COc1c(O)ccc(/C=C/C(=O)OC2CC3CCC2(C)C3(C)C)c1[N+](=O)[O-]` (stereo not drawn): the pIC50 in the assay on BEL-7404 (Homo sapiens) is 5.18; with MCF7 it was 4.21; in assay [2] it was 4.49; in assay [1], under 4.00; in the assay on A549, 4.68.
`CCOC(=O)/C=C/c1ccc(O)c(O)c1` [ETHYL CAFFEATE] had a pIC50 in assay [1] of under 4.00.
Turning to `COC(=O)/C=C/c1ccc(O)c(O)c1` [METHYLCAFFEATE], in assay [1], the pIC50 was under 4.00.
Take `CC1(C)C2CCC1(C)C(OC(=O)/C=C/c1ccc(O)c(O)c1[N+](=O)[O-])C2` (stereo not drawn): the pIC50 is 4.54 in the assay with BEL-7404 (Homo sapiens); 4.39 in the assay with MCF7; 3.93 in assay [2]; 4.87 in assay [1]; 4.28 in the assay with A549.
The molecule `CCCCCCCCOC(=O)/C=C/c1ccc(O)c(O)c1` had a pIC50 in assay [1] of under 4.00.
As to `O=C(/C=C/c1ccc(O)c(O)c1)OCc1ccccc1` [BENZYL CAFFEATE], the pIC50 was 4.76 with BEL-7404 (Homo sapiens); 4.85 in the assay with MCF7; 4.32 in assay [2]; under 4.00 in assay [1]; 4.56 in the assay on A549.
In assay [1], `CCCCOC(=O)/C=C/c1ccc(O)c(O)c1` [BUTYL CAFFEATE] showed a pIC50 of under 4.00.
With `COc1cc(/C=C/C(=O)O)cc(Cl)c1O`, in assay [1], the pIC50 is under 4.00.
`C=CCOC(=O)/C=C/c1ccc(O)c(O)c1` had a pIC50 in assay [1] of under 4.00.
Molecule `COc1c(O)ccc(/C=C/C(=O)OCCc2ccccc2)c1[N+](=O)[O-]` gave a pIC50 in assay [1] of under 4.00.
In turn, `CC(C)(COC(=O)/C=C/c1ccc(O)c(O)c1)[N+](=O)[O-]` showed a pIC50 in assay [1] of under 4.00.
In assay [1], `COc1cc(/C=C/C(=O)O)cc(Br)c1O` showed a pIC50 of under 4.00.
`COc1cc(/C=C/C(=O)OC2CC3CCC2(C)C3(C)C)cc(Br)c1O` (stereo not drawn) showed a pIC50 in assay [1] of under 4.00.
For the molecule `O=C(/C=C/c1cc(O)c(O)c([N+](=O)[O-])c1)OCCc1ccccc1`, the pIC50 with BEL-7404 (Homo sapiens) was 4.22; in the assay on MCF7, 4.91; in assay [2] it was 4.64; in assay [1], 4.60; in the assay with A549, 4.94.
In assay [1], `C#CCOC(=O)/C=C/c1ccc(O)c(O)c1` showed a pIC50 of under 4.00.
In assay [1], `COc1cc(/C=C/C(=O)O)cc([N+](=O)[O-])c1O` showed a pIC50 of under 4.00.
Consider `O=C(/C=C/c1ccc(O)c(O)c1)Oc1ccccc1`, for which the pIC50 is 4.35 in the assay with BEL-7404 (Homo sapiens); 5.23 with MCF7; 4.25 in assay [2]; under 4.00 in assay [1]; 4.12 in the assay on A549.
Take `CCCCCCC(C)OC(=O)/C=C/c1ccc(O)c(O)c1` (stereo not drawn): the pIC50 in assay [1] was under 4.00.
As for `O=C(O)/C=C/c1ccc(O)c(O)c1` [CAFFEIC ACID], in assay [1], the pIC50 is under 4.00.
In assay [1], `CCCCCCCCCCCCCCCCCCOC(=O)/C=C/c1ccc(O)c(O)c1` gave a pIC50 of under 4.00.
For `CCC(C)OC(=O)/C=C/c1ccc(O)c(O)c1` (stereo not drawn), the pIC50 in assay [1] is under 4.00.
As to `CC1(C)C2CCC1(C)C(OC(=O)/C=C/c1ccc(O)c(O)c1)C2` (stereo not drawn), the pIC50 in the assay with BEL-7404 (Homo sapiens) was 4.55; in the assay on MCF7, under 3.52; in assay [2] it was 4.00; in assay [1], 4.70; with A549, 4.71.
As to `COc1cc(/C=C/C(=O)OC2CC3CCC2(C)C3(C)C)cc([N+](=O)[O-])c1O` (stereo not drawn), in assay [1], the pIC50 is under 4.00.
Same read-out and setting: as for `CC(C)(C)OC(=O)/C=C/c1ccc(O)c(O)c1`, the figure is under 4.00; as for `CC1(C)C2CCC1(C)C(OC(=O)/C=C/c1cc(O)c(O)c([N+](=O)[O-])c1)C2` (stereo not drawn), under 4.00.
On the same count and under the same terms, as for `CCCOC(=O)/C=C/c1ccc(O)c(O)c1`, the figure is under 4.00; as for `O=C(O)/C=C/c1cc(O)c(O)c([N+](=O)[O-])c1`, 4.57.
As to `COc1cc(/C=C/C(=O)OCCc2ccccc2)cc([N+](=O)[O-])c1O`, the pIC50 with BEL-7404 (Homo sapiens) is under 3.52; in the assay with MCF7, under 3.52; in assay [2], under 3.52; in assay [1], under 4.00; with A549 it was under 3.52.
On to `O=C(/C=C/c1ccc(O)c(O)c1[N+](=O)[O-])OCCc1ccccc1`, for which the pIC50 with BEL-7404 (Homo sapiens) was 4.99; in the assay with MCF7, 4.54; in assay [2] it was 4.56; in assay [1] it was under 4.00; in the assay with A549, 5.06.
Take `CCCCCCCOC(=O)/C=C/c1ccc(O)c(O)c1`: in assay [1], the pIC50 is under 4.00.
Molecule `O=C(O)/C=C/c1ccc(O)c(O)c1[N+](=O)[O-]` gave a pIC50 in assay [1] of under 4.00.
`COc1cc(/C=C/C(=O)O)ccc1O` [FERULATE] showed a pIC50 in assay [1] of under 4.00.
For `COc1cc(/C=C/C(=O)OCCc2ccccc2)cc(Br)c1O`, the pIC50 is under 3.52 in the assay on BEL-7404 (Homo sapiens); under 3.52 in the assay on MCF7; under 3.52 in assay [2]; under 4.00 in assay [1]; under 3.52 in the assay with A549.
`COc1cc(/C=C/C(=O)OC2CC3CCC2(C)C3(C)C)cc(Cl)c1O` (stereo not drawn): the pIC50 in assay [1] was under 4.00.
In the case of `O=C(/C=C/c1ccc(O)c(O)c1)OC1CCCCC1`, the pIC50 is 4.81 with BEL-7404 (Homo sapiens); 4.52 in the assay on MCF7; 4.01 in assay [2]; under 4.00 in assay [1]; 4.05 in the assay with A549.
For `O=C(/C=C/c1ccc(O)c(O)c1)OCCc1ccccc1` [CAFFEIC ACID PHENETHYL ESTER], the pIC50 is 5.26 in the assay with BEL-7404 (Homo sapiens); 4.57 in the assay on MCF7; 4.35 in assay [2]; under 4.00 in assay [1]; 4.08 with A549.
In assay [1], `CC(C)OC(=O)/C=C/c1ccc(O)c(O)c1` showed a pIC50 of under 4.00.
In turn, `COc1c(O)ccc(/C=C/C(=O)O)c1[N+](=O)[O-]` had a pIC50 in assay [1] of under 4.00.
`O=C(/C=C/c1ccc(O)c(O)c1)Oc1ccc2ccccc2c1`: the pIC50 in the assay on BEL-7404 (Homo sapiens) is 4.24; in the assay on MCF7, 4.89; in assay [2], 4.22; in assay [1], under 4.00; with A549 it was 4.30.
